Measurements as given in the EternaBench riboswitch data.

System: MS2 coat protein
Assay: apparent Kd, MS2 coat protein; higher = weaker binding; RNA-MaP array; FMN 200 µM where present
How it was run: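 The titrant was SNAP-549-labelled MS2 coat protein, run from 0.7 or 1.5 nM in doubling steps to 3 µM. It was applied to designs transcribed by stalled E. coli RNA polymerase on Illumina sequencing-chip clusters, without ligand first and then with constant ligand, in 100 mM Tris-HCl pH 7.5, 80 mM KCl, 4 mM MgCl2, BSA, DTT, yeast tRNA and Tween-20. The apparent Kd is the median of filtered per-cluster binding-curve fits, with green signal normalised to red-channel RNA signal and control-cluster median Fmax.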

[1] = designed as: OFF switch for flavin mononucleotide, no ligand
[2] = ligand present: flavin mononucleotide, designed as: OFF switch for flavin mononucleotide
[3] = designed as: ON switch for flavin mononucleotide, no ligand
[4] = ligand present: flavin mononucleotide, designed as: ON switch for flavin mononucleotide

Sequence | apparent Kd [1] | apparent Kd [2] | apparent Kd [3] | apparent Kd [4]
AACAGCUCGUCAGGAUAUACGUCACUGCGUCAGCAGUGUGGUAAGAUCACAUGAGGAUCACCCAUGUAGAAGGGACGAGCUGAU | 14.3 nM | 267 nM |  | 
AACAGCUCGUCAGGAUAUAUUUUCCUUUUAUGUAUUUAUGUACAUGAGGAUCACCCAUGUUGUUUGUAGAAGGGACGAGCUGAA | 27.5 nM | 35.7 nM |  | 
AACAGCUCGUCAGGAUAUAUUUUCUUUUUAUGUAUUUAUGUACAUGAGGAUCACCCAUGUUGUUUGUAGAAGGGACGAGCUGAA | 20.1 nM | 16.7 nM |  | 
AACAGGACAGGAUAUACAUGAGGAUCACCCAUGUGAGAAUUAAGUAGAUUGCCACAGAGUAGAAGGGUCCUGGA | 66.6 nM | 91.2 nM |  | 
AACAGGUCAGGAUAUACAUGAGGAUCACCCAUGUAACAAGCGGAGGCGACUUCUCAAGGUAGAAGGGAUCUCCG | 19.8 nM | 18.9 nM |  | 
AACAGGUGAGGAUAUCGAACAACAACAACAACAACAACAAACGAGAAGGCACAUGAGGAUCACCCAUGUAAGAA | 20 nM | 17.5 nM |  | 
AACAGUACAGGAUAUACAUGAGGAUCACCCAUGUGAUCAUCAAGUGCCGUAGCACGAAGUAGAAGGGUACUGGA | 207 nM | 57 nM |  | 
AACAUACUGUACAUGAGGAUCACCCAUGUUCGGGCACUGUACAGAAGGCACGGGCAAAUGCGAGGUGAGGAUAUGUAGUUAGUG |  |  | 122 nM | 49.8 nM
AACCAUGAGCGAGGAUAUCACCCUACGGAGUGGUGAGAAGGCGCAACAUGAGGAUCACCCAUGUACAAAUGCGGGACCCUUUUC | 31 nM | 92.6 nM |  | 
AACCGACAUGAGGAUCACCCAUGUCAGGAUAUGGACUGACAUCGAAAGGAUGGAGGAACCAGAAGGGACUGGGC | 37.1 nM | 81.6 nM |  | 
AACGAGGCAGGAUAUACAUGAGGAUCACCCAUGUGCUUGCAUGGCGUGGGAAGUCAUCGUAGAAGGGCCAUGCC | 154 nM | 74.2 nM |  | 
AACGAUCUAGGAUAUACAUGAGGAUCACCCAUGUAAGAGCCCGAACCGGGCUCCCUCUGUAGAAGGAGGUCAAA | 32.7 nM | 40.3 nM |  | 
AACGCGUCAGGAUAUAGCGAAACUUAGGUAGUACAACCAUACUAGAAGGGACAUGAGGAUCACCCAUGUGGGUA | 209 nM | 104 nM |  | 
AACGCGUCAGGAUAUGCCAUAAAUUACCUAAUACGACCAUAGCAGAAGGGACAUGAGGAUCACCCAUGUAAAUA | 36.2 nM | 28.8 nM |  | 
AACGUGGCUUAGGAUAUUGCUACGCAAAAGUAACAAGAAGGAGGCACAUGAGGAUCACCCAUGUGAUUCGUUGA | 19.8 nM | 44.9 nM |  | 
AACGUGUCAGGAUAUGCUGCUCGUCACGAAAGUGAUGAGUAGCAGAAGGGACAUGAGGAUCACCCAUGUAAAGA | 153 nM | 101 nM |  | 
AACUAACAUGAGGAUCACCCAUGUCAGGAUAUGCAUCAAUCAAUCAAUCAAUCAAUCAGCAGAAGGGACACUAC | 16.8 nM | 19.4 nM |  | 
AACUAGUCAGGAUAUACGAACAUGUCAAAAAACAUAAAGGGACAUGAGGAUCACCCAUGUAGAAGGGACUAGCA | 177 nM | 666 nM |  | 
AACUCGUCAGGAUAUGCGCGCAGUUACUACGCUUCGCAAUUGCAGAAGGGACAUGAGGAUCACCCAUGUAGAUC | 34.6 nM | 57.3 nM |  | 
AACUGACAUGAGGAUCACCCAUGUCAGGAUAUGACUUGACGAAAUAAAACACGUCAUGUCAGAAGGGACAUGAA | 17.4 nM | 15.2 nM |  | 
AAGAAACAUGAGGAUCACCCAUGUGAGGAUAUGUAAAAGAAAAGAAAAUAAAGAAGAAACAGAAGGCACAAAGG | 40.2 nM | 64.4 nM |  | 
AAGAAAGUUUACGAGGAUAUGUUCCGCAUAACAUGAGGAUCACCCAUGUGAACAAGAAAGGCGACGCAGAAGGCGUGAGCAAAGA |  |  | 359 nM | 43.2 nM

Sequence | apparent Kd [1] | apparent Kd [2] | apparent Kd [3] | apparent Kd [4]
AAGAACUGAGGAUAUGCAAAAGGGAAAGCUGAUCCUCAUCUACAUGAGGAUCACCCAUGUAGAAGGCGGGAAAU | 49.4 nM | 50.5 nM |  | 
AAGAAGUCAGGAUAUGCUGCUCGUCACUUGCGUGAUGAGUAGCAGAAGGGACAUGAGGAUCACCCAUGUAAAGA | 32.5 nM | 67.4 nM |  | 
AAGAAGUGAGGAUAUACAUGAGGAUCACCCAUGUAAAGAAGAAGAGGAGAGAAUAAAGGUAGAAGGCACAAGAA | 45.8 nM | 46 nM |  | 
AAGAAGUGAGGAUAUGUAUCAGUAUAGUUGCCUAUACUGAUGUAGAAGGCACAUGAGGAUCACCCAUGUCCUAA | 20.8 nM | 25 nM |  | 
AAGACACAUGAGGAUCACCCAUGUCAAGAGAGACGAGGAUAUCUGAAUUAAUUAAAUUAAGGAGAAGGCGUGAAAA |  |  | 78.9 nM | 30.9 nM
AAGACAUGAGGAUCACCCAUGUAAAGACCGGUCGAUCAAUGUGAGGAUAUACGAUAAUUGAUAGGGUAGAAGGCACUGGGUUGA |  |  | 264 nM | 151 nM
AAGACUAGAGGAUAUACAUGAGGAUCACCCAUGUAACUGUCAGGUGACUGACGGAAAAGUAGAAGGCUAGUCAA | 16.6 nM | 20 nM |  | 
AAGAGAAAAGCAGGAUAUCUAUUGGCUCCUUAACAUGAGGAUCACCCAUGUAGAGAAGGGCUAAGACCGACUCUUCGGAGUUGA | 7.07 nM | 20.6 nM |  | 
AAGAGACAUCAGAAGGGAGCCCGAACGCGCGGCUCAGGAUAUGAGAUCUUAUGUAGUACGACAUGAGGAUCACCCAUGUCCGCG |  |  | 28.2 nM | 8.05 nM
AAGAGCGAUUCUCCCUUCCUACAUGAGGAUCACCCAUGUACGAGAAGGCGCCGUGUAUACAACGGUGAGGAUAUCGUGCGUUAC | 4.64 nM | 4.91 nM |  | 
AAGAGUAGAGGAUAUACAUGAGGAUCACCCAUGUAAUCCAGAUAAGGAAGCAUGGCGUGUAGAAGGCUGCAUGA | 38.5 nM | 42.4 nM |  | 
AAGAGUGCAGGAUAUACUUGUUAGGACGGUUGGAUGGUUUGACAUGAGGAUCACCCAUGUAGAAGGGCAGAGAG | 67.7 nM | 67.8 nM |  | 
AAGCACAGAGGAUAUACAUGGGUGAUAAAAAUCAUGUAAAAACAUGAGGAUCACCCAUGUAGAAGGCUGUGCAA | 22 nM | 23.1 nM |  | 
AAGCAGGUAAUAAAGUAGAAAUACAUGAGGAUCACCCAUGUAUAGGAUAUCGUCAGGAAUACUGACGAGAAGGAUACAUCCUGC | 15.3 nM | 18.6 nM |  | 
AAGCCCUGAGGAUAUCUCAUCUCGCACAUGAGGAUCACCCAUGUUCUUCUCUGGGUUUCGAGAGAAGGCAGGCCUC | 954 nM | 641 nM |  | 
AAGCGACAUGAGGAUCACCCAUGUAGCAGGGUCAGAGGAUAUUUGAGCUUGGUGAGGGUUAAAGAAGGUUGAAAUC |  |  | 25.2 nM | 33.1 nM
AAGCUCGUGUGAGGAUAUGCCGCCGUUUCGGCUGCAGAAGGUGCUACGUUACAUGAGGAUCACCCAUGUCUCUGUUGUUUCGUC |  |  | 29.9 nM | 24.8 nM
AAGGAGUGAGGAUAUGCGCGGGCACGCUCUAAAUAAGAAAGACAUGAGGAUCACCCAUGUAGAAGGCACAAUAA | 19.9 nM | 32.5 nM |  | 
AAGGCCUAUUCCAGGACUAUCGUACUAGAAGGGUGACUUGACAUGAGGAUCACCCAUGUACGAGCACAGGAUAUAGAUGAAAGG |  |  | 42.7 nM | 20.2 nM
AAGGUACGAGGAUAUACAUAGAUACAGACACAUGUGCAUGUACAUGAGGAUCACCCAUGUAGAAGGCGUAUAUA | 30.2 nM | 110 nM |  | 
AAGGUGAGAGGAUAUACAUGAGGAUCACCCAUGUGUCGGCCCUCCACAUAUGCCUUGUGUAGAAGGCUCCCGAG | 14.6 nM | 22.3 nM |  | 
